The source of these data is ChEMBL document CHEMBL1155279, “1,5-Diaryl-2-ethyl pyrrole derivatives as antimycobacterial agents: design, synthesis, and microbiological evaluation” (Eur J Med Chem, 2009).

Values after ≈ are worked out from the molar mass of the structure shown. A value given as a limit tells only on which side of the number the result lay.

The subject of the assay is Mycobacterium tuberculosis. In words: Antimycobacterial activity against rifampicin-resistant Mycobacterium tuberculosis ATCC 35838 by twofold agar dilution method. The format is functional. In short, it runs like this:
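Twofold agar dilution in Middlebrook 7H11 agar with 10% OADC (oleic acid, albumin, dextrose). Compounds dissolved in DMSO at 5 mg/mL (one in ethanol at 6 mg/mL), stock, stored cold. MIC determined for each strain. Strains: M. tuberculosis CIP 103471, H37Rv ATCC 27294, rifampicin-resistant ATCC 35838, M. avium CIP 103317.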
The MIC is the smallest concentration in the dilution series that meets the test's criterion for growth inhibition. A low value points to inhibition by little substance. As to `CCc1c(CN2CCSCC2)cc(-c2ccc(F)cc2)n1-c1ccccc1F`, it took 2 µg/mL (≈ 5.02 µM) to inhibit growth (MIC).

As for `CCc1c(CN2CCSCC2)cc(-c2ccccc2F)n1-c1ccccc1F`, the MIC came to 8 µg/mL (≈ 20.1 µM). Compared with the last compound, the MIC is about 4-fold higher.

In the case of `CCc1c(CN2CCSCC2)cc(-c2ccccc2)n1-c1ccccc1`, the MIC stood at 4 µg/mL (≈ 11 µM).

For `CCc1c(CN2CCSCC2)cc(-c2ccc(F)cc2)n1-c1ccccc1`, 1 µg/mL (≈ 2.63 µM) was the least that counted as inhibitory (MIC). Against the preceding compound, the MIC is about 4-fold lower.

Consider `CCc1c(CN2CCN(C)CC2)cc(-c2ccc(Cl)cc2)n1-c1ccc(Cl)cc1`, for which the MIC was 4 µg/mL (≈ 9.34 µM).

`CCc1c(CN2CCSCC2)cc(-c2ccc(C)cc2)n1-c1ccc(F)cc1`: the lowest concentration to inhibit growth (MIC) was 0.25 µg/mL (≈ 0.634 µM). Against the preceding compound, the MIC is about 16-fold lower.

In turn, `CCc1c(CN2CCSCC2)cc(-c2ccccc2)n1-c1ccc(F)cc1` showed an MIC of 4 µg/mL (≈ 10.5 µM).

In the case of `CO[C@H]1/C=C/O[C@@]2(C)Oc3c(C)c(O)c4c(O)c(c(/C=N/N5CCN(C)CC5)c(O)c4c3C2=O)NC(=O)/C(C)=C\C=C\[C@H](C)[C@H](O)[C@@H](C)[C@@H](O)[C@@H](C)[C@H](OC(C)=O)[C@@H]1C` [RIFAMPIN], the MIC was more than 100 µg/mL.

Regarding `CN[C@@H]1[C@H](O[C@H]2[C@H](O[C@H]3[C@H](O)[C@@H](O)[C@H](N=C(N)N)[C@@H](O)[C@@H]3N=C(N)N)O[C@@H](C)[C@]2(O)C=O)O[C@@H](CO)[C@H](O)[C@H]1O` [STREPTOMYCIN], 0.5 µg/mL (≈ 0.86 µM) was the least that counted as inhibitory (MIC).
